MsrA inhibitor: bovine MsrA inhibition; inhibition, % at 15.5 µM; 0.75% of 360,000 active; purified bovine MsrA, absorbance read-out; in the data active = inhibition above about 4.5%;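 note: 0% = vehicle wells with enzyme and 100% = reference inhibitor wells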
MIN6 prolif: MIN6 beta-cell proliferation induction; MIN6 cells proliferation, ATPlite luminescence, 48 h; cells starved in 0.2% serum; 100% = growth in 10% serum; 0.29% of 330,000 active; proliferation, % at 10 µM;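 active = compounds whose signal lies at least 3.5 SD above the mean of all wells on their plate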;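 note: 0% = DMSO-treated cells in low-serum medium and 100% = 10% serum control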
MsrA act: activates bovine MsrA enzyme | purified bovine MsrA, absorbance read-out | activation, % at 10.6 µM | 0.3% of 360,000 active; in the data active = activation above about 7.5%;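 note: 0% = vehicle and 100% = reference activator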
SKN-1 block: blocks SKN-1 activity in C. elegans; C. elegans VP596 Pgst-4::GFP/RFP ratio, acrylamide-induced, 24 h; inhibition, % at 21.8 µM; 0.49% of 360,000 active; AID 624304;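 active = interference check ratio from 0.5 to 1.5 plus GFP to RFP signal ratio inhibition reaching or exceeding a fixed threshold, cut at about 30% in these data, passing the limit was not always enough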
DAGLB inh: blocks human DAGLB lipase activity. Q8NCG7. HEK293T DAGLB membrane lysate, EnzChek fluorogenic substrate. inhibition, % at 5.17 µM. 0.059% of 340,000 active. AID 504411; in the data active = inhibition above about 34%;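 note: 0% = enzyme with vehicle and 100% = wells lacking enzyme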
Target sequence (Q8NCG7 whole entry, looked up): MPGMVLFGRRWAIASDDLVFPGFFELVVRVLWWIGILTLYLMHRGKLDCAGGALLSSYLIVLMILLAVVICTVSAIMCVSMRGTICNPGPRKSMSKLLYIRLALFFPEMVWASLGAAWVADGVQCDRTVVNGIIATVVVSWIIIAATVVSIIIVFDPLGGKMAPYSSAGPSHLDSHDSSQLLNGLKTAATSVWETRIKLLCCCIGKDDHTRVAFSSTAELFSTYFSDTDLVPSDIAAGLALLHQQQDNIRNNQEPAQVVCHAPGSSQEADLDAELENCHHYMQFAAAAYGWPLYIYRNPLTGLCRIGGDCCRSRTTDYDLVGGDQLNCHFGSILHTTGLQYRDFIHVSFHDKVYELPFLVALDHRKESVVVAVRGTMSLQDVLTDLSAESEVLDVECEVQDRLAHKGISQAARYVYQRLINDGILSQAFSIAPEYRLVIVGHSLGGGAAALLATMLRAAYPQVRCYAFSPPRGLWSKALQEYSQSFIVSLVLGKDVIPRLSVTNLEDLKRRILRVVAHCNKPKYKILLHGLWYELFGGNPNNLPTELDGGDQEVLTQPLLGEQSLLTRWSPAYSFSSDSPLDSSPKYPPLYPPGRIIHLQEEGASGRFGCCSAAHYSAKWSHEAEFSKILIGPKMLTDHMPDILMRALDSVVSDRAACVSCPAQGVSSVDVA
MT1-MMP act inh: inhibitors of human MT1-MMP activation; 0.061% of 360,000 active; AID 651647; P50281; GFP/RFP ratio change, % at 20 µM; HT1080 RFP-PRO-GFP cells, GFP/RFP ratio fluorescence, overnight; percent of plate control window, DMSO zero;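 active = GFP/RFP ratio change of at least 30% with cell ATP level not reduced by more than half and red fluorescence within 50% of control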
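Assay system: HT1080 cells carrying an RFP-PRO-GFP reporter | Dosing: Single dose of 20 µM compound, 1% DMSO final | Incubation: Cells overnight before dosing, compound overnight, 37 °C, 5% CO2 | Evaluation: GFP/RFP fluorescence ratio | Control set: DMSO and RFP-L50D-GFP cell wells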
The depositor's hits bear a star; . = not tested or not shown. This is a sample that favours compounds with a hit; in the whole collection about 1.8% have one here.

SMILES | MsrA inhibitor | MIN6 prolif | MsrA act | SKN-1 block | DAGLB inh | MT1-MMP act inh
COc1ccc(-c2cc(=O)c3c(O)c(OC)c(O)cc3o2)cc1 | 3 | -6 | -13 | 4 | 1 | 9
Clc1ccc(Cc2nc(-c3cccnc3)no2)cc1 | 1 | -1 | -1 | 41* | -2 | 0
Cc1ccc(CN2CCC(n3nccc3NC(=O)c3ccccc3C)CC2)o1 | 0 | -2 | 1 | 36* | 0 | 3
CN(C)c1ccc(N/C=C/C(=O)c2ccco2)cc1 | 1 | -3 | 0 | 39* | 9 | 6
C[C@@H]1CN([C@H](C)CO)C(=O)CCCn2nncc2CO[C@H]1CN(C)C(=O)Nc1ccc2c(c1)OCCO2 | 1 | . | . | . | . | .
COc1cc(NC(=O)c2noc3c2CCCC3)c(OC)cc1Cl | . | -1 | -6 | 9 | -12 | -4
CC(NC(=O)/C(=C/c1cccc([N+](=O)[O-])c1)NC(=O)c1ccco1)C(=O)O (stereo not drawn) | 0 | 0 | -4 | 5 | -1 | -4
N#Cc1ccccc1OCC(O)CS(=O)(=O)c1ccccc1 (stereo not drawn) | 0 | 1 | -8 | 53* | 0 | 1
COc1ccc(CCNC(=O)CSc2nnc(C(C)N(C)C)n2Cc2ccccc2)cc1OC (stereo not drawn) | -1 | -1 | -8 | -4 | -3 | 4
c1ccc(-c2csc(Nc3ccccn3)n2)cc1 | 0 | -4 | -4 | 67* | -2 | 1
CCCCCCn1c(N2CCC(C(N)=O)CC2)nc2c1c(=O)[nH]c(=O)n2C | -1 | 0 | -1 | 20 | 1 | -2
CC1CCCC(C)N1C(=O)c1ccccc1 (stereo not drawn) | 1 | . | . | . | . | .
O=C(Oc1ccc2c(-c3ccccc3)cc(=O)oc2c1)C1CCCCC1 | 19* | -2 | -5 | 1 | -17 | -6
CCn1c(CSc2n[nH]c(N)n2)nc2cc(C(=O)O)ccc21 | 0 | 0 | -1 | 37* | -1 | 24
C=CCN(c1ccc(C(=O)NC(C)C)cc1)S(C)(=O)=O | 0 | -2 | -5 | 47* | -1 | -2
COC(=O)c1ccc2nc(-c3ccco3)c(Cc3ccccc3OC)n2c1 | 1 | . | . | . | . | .
C[C@H](CO)N1C[C@H](C)[C@@H](CN(C)C(=O)c2ccc(N3CCN(C)CC3)cc2)OCc2cn(nn2)CCCC1=O | 2 | . | . | . | . | .
Brc1ccc(-c2nnc(-c3ccco3)o2)cc1 | 1 | 1 | 2 | 81* | -10 | 1
CCN(CC)c1ccc(C(=S)N2CCN(c3ccccc3)CC2)cc1 | -1 | -4 | -10 | 32* | -10 | -4
C[C@@H]1ON(C)[C@H]2C[C@H]3c4[nH]c5c(-c6ccc7c(c6)OCO7)cccc5c4CCN3C(=O)[C@@H]12 | 0 | . | . | . | . | .
O=C(Nc1ccc2c(c1)CN(C(=O)Nc1ccc(F)cc1)CC2)c1ccccn1 | 0 | . | -2 | 38* | -2 | -3
Cc1c(C#N)c(O)[nH]c(=O)c1N=Nc1ccc(S(N)(=O)=O)cc1 | 1 | -1 | -4 | 38* | 3 | 5
FC(F)(F)c1ccc(-c2nnc(-c3cccnc3)o2)cc1 | -1 | 1 | -2 | 3 | -3 | 2
C[n+]1ccc(/C=C/c2ccccc2O)c2ccccc21 | 2 | -1 | -4 | 4 | 3 | -6
CC(=O)c1ccc(OCc2cn(CC(=O)c3ccc(O)cc3)nn2)c(C)c1 | 1 | . | -3 | 9 | -3 | 2
SMILES | MsrA inhibitor | MIN6 prolif | MsrA act | SKN-1 block | DAGLB inh | MT1-MMP act inh
O=C(CCC(=O)Nc1nnc(C2CCCCC2)s1)Nc1ccccc1 | 0 | 0 | -2 | 2 | -2 | -3
CCOc1ccc2nc(N(CCN(C)C)C(=O)c3cc4ccccc4cc3OC)sc2c1 | . | -4 | 0 | 38* | 0 | -4
COc1cc2cc(C(C)(C)O)oc(=O)c2cc1OC | 0 | 1 | -4 | 13 | 1 | 1
O=C(/C=C/Nc1ccc(F)cc1F)c1ccco1 | 2 | -5 | -7 | 45* | -3 | 0
CCc1ccc(-n2c(SCC(=O)Nc3cc(C)[nH]n3)nc3[nH]ncc3c2=O)cc1 | -1 | 1 | 3 | 39* | 0 | 0
COC(=O)c1c(C)[nH]c(O)c1C=Nc1ccc(C#N)cc1 | 0 | -1 | -4 | 46* | 0 | -6
Nc1ccn([C@@H]2O[C@H](C(=O)N[C@H](Cc3ccccc3)C(=O)N3CCN(CCO)CC3)[C@@H](O)[C@H]2O)c(=O)n1 | 1 | . | . | . | . | .
O=C(/C=C/c1ccccc1)Nn1cnnc1 | -1 | 3 | 0 | 35* | 3 | 1
O=c1c(/C=N/Nc2ccccc2)c(Sc2nnnn2-c2ccccc2)nc2ccccn12 | 0 | . | 1 | 36* | -3 | -150
O=C(/C=C/c1ccc2c(c1)OCO2)c1cccnc1 | 2 | -3 | -7 | -10 | -1 | -3
CCCCCCCCCCCCCCCC[n+]1cccc2ccccc21 | -1 | -3 | -10 | 53* | 8 | -45
O=C1C=CC(=O)N1c1ccc(OC(F)F)cc1 | 47* | . | -17 | -9 | -2 | -7
COc1ccc(C2(c3ccc(OC)cc3)NC(=O)N(CC(=O)NC3CCS(=O)(=O)C3)C2=O)cc1 (stereo not drawn) | 0 | -3 | -2 | 40* | 3 | -4
COc1cc2c(cc1OC)C1=C(C#N)CC/C(=N\S(=O)(=O)c3cccc(Cl)c3)N1CC2 | 2 | 1 | -14 | 4 | -2 | 3
Cc1ccc(C(=O)NNC(=S)NC(=O)COc2ccccc2)cc1 | 0 | -3 | 8 | -4 | -1 | 5
Cc1cccc(C)c1NC(=O)C(c1ccccc1)n1c(-c2ccccc2)nc2ccccc21 (stereo not drawn) | 0 | . | . | 6 | . | -1
O=C(c1ccccc1)C12COc3ccccc3C1ON=C2c1ccccc1 (stereo not drawn) | -1 | . | . | . | . | .
CCCS(=O)(=O)NC(=O)C1(C)CCN(C(=O)c2ccco2)C1 (stereo not drawn) | -1 | . | -3 | 4 | . | 4
O=C(C=Cc1cccs1)c1cccs1 | 1 | . | -2 | 19 | -4 | 1
O=C(Cc1c[nH]c2ccccc12)Nc1ccc(Nc2cccnc2)c(-c2cccc(Cl)c2)c1 | 1 | . | . | . | . | .
CN(C)Cc1c(C(C)(C)O)[nH]c2cc(F)ccc12 | -1 | . | . | . | . | .
COc1cc(/C=C2/SC(=S)N(Cc3ccccc3)C2=O)ccc1OCC(=O)O | 0 | -5 | -8 | -4 | 4 | 6
CCN(Cc1ccccc1)C(=O)Nc1c(Cl)cccc1Cl | 2 | . | . | . | . | .
S=C(Nc1ccccc1)Nc1nc2ccccc2n1CCOc1ccc(Cl)cc1 | 4 | -6 | -1 | 59* | -4 | 9

Bioassay records as filed in PubChem BioAssay.
